Sampled rows, rich in hits. Any-hit rate of the full collection: about 1.4%.
NR2E3 ag-1: human photoreceptor-specific nuclear receptor agonism. inhibition of corepressor binding, % at 3.98 µM. hit rate 0.35% among 360,000. AID 602229. Q9Y5X4. CHO-S Gal4-NCOR/VP16-NR2E3 two-hybrid, luciferase;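 active means inhibition above the mean of all tested compounds plus 3 SD, cut at about 70% in these data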;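 further: 0% = DMSO with NR2E3 transfected cells and 100% = cells lacking NR2E3 construct; higher means lower luciferase signal from less NR2E3 corepressor binding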
Rev-erbA mod: modulators of human Rev-erb alpha DNA binding. Rev-erbα–FITC-DNA binding, fluorescence polarization, 90 min. activity, % at 10 µM. P20393. AID 1259318. hit rate 0.79% among 370,000;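 active means activity above about 14%, limit read from the data; passing the limit was not always enough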;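 further: 0% = DMSO wells with 35 nM protein and 100% = DMSO wells with 750 nM protein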
Target sequence (P20393 whole entry, looked up): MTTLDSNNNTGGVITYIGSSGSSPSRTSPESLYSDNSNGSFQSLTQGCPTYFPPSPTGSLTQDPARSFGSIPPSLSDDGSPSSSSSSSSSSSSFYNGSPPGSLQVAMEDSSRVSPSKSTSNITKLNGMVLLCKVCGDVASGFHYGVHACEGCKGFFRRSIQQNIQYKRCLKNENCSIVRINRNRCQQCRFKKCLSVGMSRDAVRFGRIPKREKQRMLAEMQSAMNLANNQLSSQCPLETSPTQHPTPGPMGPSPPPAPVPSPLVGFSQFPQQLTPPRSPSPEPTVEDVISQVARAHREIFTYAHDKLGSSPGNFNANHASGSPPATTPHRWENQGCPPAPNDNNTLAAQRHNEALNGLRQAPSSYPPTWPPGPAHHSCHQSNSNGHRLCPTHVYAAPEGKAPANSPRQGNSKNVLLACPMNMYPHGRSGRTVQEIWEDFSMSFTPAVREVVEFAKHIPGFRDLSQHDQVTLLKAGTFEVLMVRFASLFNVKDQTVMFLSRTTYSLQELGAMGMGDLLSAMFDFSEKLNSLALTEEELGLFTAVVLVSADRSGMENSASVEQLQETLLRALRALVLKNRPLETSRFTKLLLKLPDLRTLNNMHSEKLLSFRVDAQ
PG9 binder: small molecules binding HIV-1 gp120 antibody PG9; hit rate 0.43% among 360,000; inhibition, % at 6.7 µM; TR-FRET gp120-PG9 antibody binding; in the data active means inhibition above about 8.5%
NR2E3 ag-2: NR2E3 (human) agonism; Q9Y5X4; GST-NR2E3/biotin-RetCOR TR-FRET, 1536-well; inhibition of corepressor binding, % at 4.78 µM; hit rate 0.12% among 320,000;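 active means percent inhibition above the cutoff of mean plus 3 SD of all tested compounds, set per screening campaign, cut at about 20% in these data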;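 further: 0% = DMSO wells and 100% = biotin wells as full block of FRET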
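Material: NR2E3–RetCOR corepressor complex | Quantity: 1.35 nM GST-tagged NR2E3 final | Schedule: 5 h at 4 °C | Replication: Singlicate compound wells | Reagent: RetCOR corepressor, biotinylated, 7 nM | Controls: Biotin wells as high control, 0.6% DMSO wells as low control | Signal: TR-FRET, Eu(K)-anti-GST donor, streptavidin-D2 acceptor, ex 340, em 617/671 nm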
PG9 binder conf: confirmation of small molecules binding HIV-1 gp120 antibody PG9 | shares compounds with PG9 binder | hit rate 90% among 1,500 | TR-FRET PG9 antibody binding, biochemical | AID 651571 | inhibition, % at 6.7 µM; in the data active means inhibition above about 9%
PGV04 Ab binding: PGV04 control antibody binding, counter-screen; inhibition, % at 6.7 µM; TR-FRET PGV04 antibody-gp120 binding, biochemical; AID 651604; hit rate 95% among 1,500; shares compounds with PG9 binder; in the data active means inhibition above about 9.5%
PG9 bind DR: small molecules binding HIV-1 gp120 antibody PG9. shares compounds with PG9 binder. TR-FRET PG9 antibody-gp120 binding inhibition. IC50, µM. 95 tested, under 10 active; in the data active means IC50 below about 10 µM
PGV04 DR counter: PGV04 binding, dose response counter-screen | AID 651937 | IC50, µM | shares compounds with PG9 binder | hit rate 20% among 95 | TR-FRET binding to control antibody PGV04
PG126 binding DR: PG126 binding, dose response counter-screen; shares compounds with PG9 binder; TR-FRET binding to antibody PG126, counterscreen; IC50, µM; hit rate 20% among 95; AID 651939
Rev-erbA confirm: Rev-erb alpha (human) modulation, hit confirmation; Rev-erb alpha FITC-DNA binding, fluorescence polarization, 90 min; shares compounds with Rev-erbA mod; hit rate 61% among 3,000; AID 1259319; activation, % at 25 µM;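 active means activation at or above a set limit, or at least 3 SD above the negative control mean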;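 further: 0% = 35 nM protein with DMSO and 100% = 750 nM protein high control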
RORg counter: affects RORgamma DNA binding in a Rev-erb alpha counter-screen; shares compounds with Rev-erbA mod; IC50, µM; hit rate 8% among 910; purified RORgamma protein-FITC-DNA binding, fluorescence polarization; AID 1259320;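 active means Compounds whose fitted half-maximal concentration for disrupting protein-DNA binding is below 10 micromolar; the record names Rev-erb in its text, so the target is in doubt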
Active calls of the source: *; i = inactive; nt = no result shown. Unless noted, no stated cut-off is given here; in the data, active means IC50 below about 9 µM; inactive means the rest.

SMILES | NR2E3 ag-1 | Rev-erbA mod | PG9 binder | NR2E3 ag-2 | PG9 binder conf | PGV04 Ab binding | others
CCn1ccc(C(=O)Nc2sc3c(c2C(=O)OC)CCC3)n1 | -23 | -4 | -1 | nt | nt | nt
O=C(Nc1ccc(Cl)cc1)Nc1nnc(CSc2ccc(Cl)cc2)s1 | -22 | 3 | -2 | -1 | nt | nt
COc1cccc(C(C)(O)c2nc(-c3ccc(OC)c(OC)c3)cs2)c1 (centres undefined) | -5 | -7 | 0 | nt | nt | nt
CCC(=O)c1cn(CC(=O)Nc2ccc(C)cc2C)c2ccccc12 | 14 | 36* | 12* | -1 | 12* | 18* | Rev-erbA confirm=40*;RORg counter=9.8*
Cc1ccccc1OCC(=O)Nc1ccc2c(c1)C(=O)c1ccccc1C2=O | -55 | 273* | 25* | 3 | 73* | 91* | Rev-erbA confirm=221*;RORg counter=6.9*
O=C(COC(=O)c1ccc(O)cc1)Nc1cccc(S(=O)(=O)NC2=NCCC2)c1 | -10 | -4 | 1 | 2 | nt | nt
COc1ccc(S(=O)(=O)N2CCCCC2)cc1NC(=O)c1c(F)cccc1Cl | -5 | -4 | -1 | nt | nt | nt
Cc1ccc(S(=O)(=O)c2c(N)n(CCN3CCOCC3)c3nc4ccccc4nc23)cc1C | 9 | 20 | 26* | -3 | 17* | 29*
Cc1cccc(NC(=O)C2CCCN(S(=O)(=O)c3cccc4nsnc34)C2)c1 (centres undefined) | -3 | 155* | 65* | 6 | 64* | 58* | PG9 bind DR=4.3*;PGV04 DR counter=3.9*;PG126 binding DR=4.3*;Rev-erbA confirm=79*;RORg counter=>40
COCC1CCN(C(=O)c2cc(COc3ccc(-n4cncn4)cc3)on2)CC1 | 16 | 4 | 0 | 3 | nt | nt
CCCCC(=O)Nc1nn(CC)c2nc3c(C)cccc3cc12 | 2 | 10 | 9.7* | -3 | 11* | 15*
COc1ccccc1C(=O)N=C1SC2CS(=O)(=O)CC2N1c1ccccc1 (centres undefined) | -17 | 0 | 0 | 4 | nt | nt
COc1ccc(CNC(=O)CCCn2c(=S)[nH]c3cc4c(cc3c2=O)OCO4)cc1 | -5 | 56* | 26* | 6 | 17* | 21* | Rev-erbA confirm=36*;RORg counter=>40
Cc1ccc(-n2c(SCC(=O)NCc3ccco3)nc3sc(C)c(C)c3c2=O)cc1 | 7 | 67* | 30* | 15 | 29* | 42* | Rev-erbA confirm=63*
Cc1ccc(-c2nc3ncccc3o2)cc1NC(=O)c1cccs1 | -6 | 3 | 2 | -4 | nt | nt
O=C(Nc1ccc(S(=O)(=O)N2CCOCC2)cc1)c1ccc(=O)[nH]c1 | nt | -25 | -1 | -3 | nt | nt
COc1ccc(C)cc1NC(=O)c1sc2nc(C)nc(N3CCOCC3)c2c1C | -30 | 7 | -1 | 0 | nt | nt
C=CCOc1cccc(C2C(C(=O)c3cccs3)=C(O)C(=O)N2Cc2cccnc2)c1 (centres undefined) | 4 | -1 | 7 | 2 | nt | nt
COC(=O)c1ccc(OC(=O)CCN2C(=O)C3CCCCC3C2=O)cc1 (centres undefined) | 7 | -2 | 0 | -4 | nt | nt
CC(=O)c1sc(NC(=O)COc2ccccc2)nc1C | -68 | 1 | 5 | 5 | nt | nt
COc1ccc(-n2nc(C(=O)NCC(=O)Nc3cccc(Cl)c3)c3ccccc3c2=O)cc1OC | -18 | 289* | 39* | 1 | 35* | 66* | Rev-erbA confirm=273*;RORg counter=>40
O=C(NN=Cc1ccccc1OC(F)F)c1cccc(S(=O)(=O)N2CCCC2)c1 | -14 | 8 | -2 | nt | nt | nt
O=C1c2cccc3cccc(c23)C(=O)N1Cc1ccccc1 | 14 | 36* | 51* | 10 | 60* | 69* | Rev-erbA confirm=13
O=c1c2ccccc2nc2sc(Nc3ccc(F)cc3)nn12 | -57 | 100* | 12* | 3 | 23* | 24* | Rev-erbA confirm=92*;RORg counter=>40
CC(C)(C)OC(=O)NCc1ccc(CNC(=O)c2nc[nH]c2C(=O)NCc2ccc(CNC(=O)OC(C)(C)C)cc2)cc1 | 3 | 0 | 0 | nt | nt | nt
SMILES | NR2E3 ag-1 | Rev-erbA mod | PG9 binder | NR2E3 ag-2 | PG9 binder conf | PGV04 Ab binding | others
Cc1cccc2cc(COC(=O)COc3ccccc3)c(=O)[nH]c12 | -5 | 31* | 26* | 5 | 31* | 41* | Rev-erbA confirm=21*
COc1ccc(C(=O)NC(=S)Nc2ccc3[nH]c(=O)[nH]c3c2)c(OC)c1 | -12 | 101* | 37* | -1 | 53* | 52* | PG9 bind DR=i;PGV04 DR counter=6.3*;PG126 binding DR=6.8*;Rev-erbA confirm=55*;RORg counter=i
Cc1ccc(NC(=O)c2ccc3c(c2)OCO3)cc1Cl | -147 | 6 | 0 | -1 | nt | nt
CC1(Cc2ccc(OC(F)(F)F)cc2)C(=O)Nc2ccc(OC(F)(F)F)cc21 (centres undefined) | 4 | 9 | 0 | nt | nt | nt
COC(=O)c1ccc(OCC(=O)Nc2nn(-c3ccccc3)nc2C(N)=O)cc1 | -15 | 15 | 12* | 6 | 30* | 34*
Cc1ccc(-n2nc3c(N4CCC(C(=O)NCCc5cccs5)CC4)nnc(C)c3c2C)cc1 | 10 | 30* | 12* | 1 | 25* | 36* | Rev-erbA confirm=36*;RORg counter=>40
O=C(Cn1cnc2c(oc3nc4c(cc32)CCCC4)c1=O)Nc1cccc(Cl)c1 | 2 | 57* | 9.1* | 7 | 26* | 25* | PG9 bind DR=>67;PGV04 DR counter=i;PG126 binding DR=i;Rev-erbA confirm=17
Cc1ccc(N(Cc2cc3ccccc3[nH]c2=O)S(=O)(=O)c2ccccc2)cc1 | -12 | 10 | -4 | 0 | nt | nt
CCCC(NC(=O)CCc1c(C)c2cc3c(C)c(C)oc3cc2oc1=O)C(=O)NC(Cc1ccc(Cl)cc1)C(=O)O (centres undefined) | 0 | 5 | -1 | nt | nt | nt
Cc1cccc(NC(=O)CSc2nc(C)c(CC(=O)c3ccc(Br)cc3)c(C)c2C#N)c1C | -31 | 82* | 9.2* | 8 | 21* | 30* | Rev-erbA confirm=31*
N#Cc1cc2c(nc1SCc1ccccc1)CCCC2 | 0 | 28* | 36* | 0 | 44* | 76* | Rev-erbA confirm=21*
Cc1ccc(C)c(NC(=O)C2CCCN2S(=O)(=O)c2cccnc2)c1 (centres undefined) | nt | 0 | nt | nt | nt | nt
N#Cc1c(N)nc(SCC(=O)NCCc2ccccc2)c(C#N)c1-c1cccs1 | -4 | 52* | 40* | 17 | 38* | 62* | Rev-erbA confirm=43*;RORg counter=>40
O=C(COC(=O)c1n[nH]c2ccccc12)NC(=O)NC12CC3CC(CC(C3)C1)C2 | -24 | 17* | 18* | 11 | 22* | 31* | Rev-erbA confirm=31*
COc1ccc(C(=O)Nc2nc3ccc4nc(C)sc4c3s2)cc1 | -12 | 34* | 13* | -34 | 9.8* | 12* | Rev-erbA confirm=42*;RORg counter=>40
CC(C)CCNC(=O)NC(=O)COC(=O)c1cc(S(=O)(=O)N2CCOCC2)ccc1N1CCCCC1 | 14 | 15 | 32* | 2 | 28* | 46*
CC(C)(C)N(C(=O)Cn1nnc(-c2ccc(F)cc2)n1)C(C(=O)NC1CCCC1)c1ccncc1 (centres undefined) | -40 | -3 | -1 | 1 | nt | nt
COc1ccc(C)cc1Nc1nc(-c2ccccc2O)nc2ccccc12 | 2 | 83* | 11* | 0 | 3 | 5 | Rev-erbA confirm=59*;RORg counter=i
